Measurements collected from several papers.
Lines come from different studies, so protocols differ.
Target: Prostaglandin G/H synthase 2 (PTGS2, Homo sapiens, UniProt P35354)
Effect on: enzyme activity
Mode: inhibitor
Sequence (P35354 18-604, as in one of the studies): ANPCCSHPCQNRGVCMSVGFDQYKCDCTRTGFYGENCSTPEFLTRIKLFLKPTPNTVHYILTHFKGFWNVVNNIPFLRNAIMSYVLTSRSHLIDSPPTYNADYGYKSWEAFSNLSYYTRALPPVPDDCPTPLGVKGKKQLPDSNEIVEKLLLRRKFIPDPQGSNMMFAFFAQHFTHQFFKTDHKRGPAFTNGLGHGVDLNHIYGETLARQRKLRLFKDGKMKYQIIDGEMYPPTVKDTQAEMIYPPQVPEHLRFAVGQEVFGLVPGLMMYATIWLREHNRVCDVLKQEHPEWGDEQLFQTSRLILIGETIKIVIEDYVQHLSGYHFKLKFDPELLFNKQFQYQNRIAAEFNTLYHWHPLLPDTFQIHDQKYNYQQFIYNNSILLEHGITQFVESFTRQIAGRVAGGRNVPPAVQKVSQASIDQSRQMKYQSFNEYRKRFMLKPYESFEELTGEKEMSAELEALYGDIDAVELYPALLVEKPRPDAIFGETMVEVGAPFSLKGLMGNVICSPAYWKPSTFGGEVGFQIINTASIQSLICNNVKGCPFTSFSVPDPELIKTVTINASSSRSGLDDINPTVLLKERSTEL

`Cc1ccc(-c2nc3ccccc3s2)c(-c2ccc(S(N)(=O)=O)cc2)c1` gave an IC50 of 250 nM (absorbance).
`COc1ccc(-c2nn(-c3ccc(S(C)(=O)=O)cc3)cc2/C=N/N=c2\[nH]c(-c3ccc(Br)cc3)cs2)cc1` gave an IC50 of 18600 nM.
With `O=Cc1cn(-c2nc(N3CCCC3)nc(N3CCOCC3)n2)c2ccccc12` the IC50 was 2000 nM.
With `Cc1ccc(Nc2c(-c3ccc(S(C)(=O)=O)cc3)nc3ccccn23)cc1` the IC50 was 100 nM.
`O=Cc1cn(-c2nc(N3CCOCC3)nc(N3CCOCC3)n2)c2ccccc12` has an IC50 of 30 nM.
`CC(=O)c1cccc(/N=N/c2cc(/C=C/C(=O)O)ccc2O)c1` has an IC50 of > 100000 nM.
`COC(=O)c1cc(O)c(O)c(O)c1` gave an IC50 of 17900 nM.
For `Cc1cccc2nc(-c3ccc(S(C)(=O)=O)cc3)c(Nc3ccccc3)n12`, the IC50 was 70 nM.
`CS(=O)(=O)c1ccc(-c2ncc(Cl)cc2-c2nc3ccccc3s2)cc1` gave an IC50 of 230 nM (absorbance).
For `CC(C)Cc1ccc(-c2nn(-c3ccc(S(C)(=O)=O)cc3)cc2/C=N\N=C2/NC(=O)CS2)cc1`, the IC50 was 756 nM.
With `COc1ccc(Nc2c(-c3ccc(S(C)(=O)=O)cc3)nc3ccccn23)cc1` the IC50 was 390 nM.
For `CC1=NN(c2cccc(Cl)c2)C(=O)/C1=C\c1cn(-c2nc(N3CCCCC3)nc(N3CCOCC3)n2)c2ccccc12`, the IC50 was 50 nM.
`COc1ccc(Nc2c(-c3ccc(S(C)(=O)=O)cc3)nc3cccc(C)n23)cc1` has an IC50 of 90 nM.
`O=C(O)c1cc(O)c(O)c(O)c1` has an IC50 of 8140 nM.
For `CS(=O)(=O)c1ccc(-c2ncccc2-c2nc3ccccc3s2)cc1`, the IC50 was 860 nM (absorbance).
With `Cc1cccn2c(Nc3ccc(F)cc3)c(-c3ccc(S(C)(=O)=O)cc3)nc12` the IC50 was 70 nM.
`O=C1Nc2ccccc2/C1=C/c1cn(-c2nc(N3CCCC3)nc(N3CCOCC3)n2)c2ccccc12` gave an IC50 of 8000 nM.
With `Cc1ccc(-c2nn(-c3ccc(S(C)(=O)=O)cc3)cc2/C=N\N=c2/[nH]c(-c3ccc([N+](=O)[O-])cc3)cs2)cc1` the IC50 was 11300 nM.
For `C=C[C@@]1(C)C=C2CC[C@@H]3[C@](C)(CCC[C@@]3(C)C(=O)O)[C@H]2CC1`, the IC50 was 18500 nM (absorbance).
For `O=C1/C(=C\c2cn(-c3nc(N4CCCCC4)nc(N4CCOCC4)n3)c3ccccc23)c2ccccc2N1c1c(Cl)cccc1Cl`, the IC50 was 1000 nM.
The IC50 of `Cc1ccn2c(Nc3ccc(Cl)cc3)c(-c3ccc(S(C)(=O)=O)cc3)nc2c1` is reported as 80 nM.
`CC1=NN(c2cccc(Cl)c2)C(=O)/C1=C\c1cn(-c2nc(N3CCCC3)nc(N3CCOCC3)n2)c2ccccc12` has an IC50 of 1000 nM.
The IC50 of `CCn1c(-c2nc3ccc(C(=O)N4CCCC(N)C4)cc3n2C)cc2ccccc21` (centres unmarked) is reported as > 100000 nM.
With `CS(=O)(=O)c1ccc(-n2cc(/C=N/N=c3\[nH]c(-c4ccc([N+](=O)[O-])cc4)cs3)c(-c3ccc([N+](=O)[O-])cc3)n2)cc1` the IC50 was 15500 nM.
For `COC(=O)c1ccc(O)cc1`, the IC50 was 97900 nM (absorbance).
`CS(=O)(=O)c1ccc(-n2cc(C=N/N=c3\[nH]c(-c4ccc(Br)cc4)cs3)c(-c3ccc([N+](=O)[O-])cc3)n2)cc1` gave an IC50 of 27800 nM.
For `CC(=O)c1ccc(/N=N/c2cc(/C=C/C(=O)O)ccc2O)cc1`, the IC50 was > 100000 nM.
The IC50 of `CS(=O)(=O)c1ccc(-c2nc3ccccn3c2Nc2ccc(F)cc2)cc1` is reported as 100 nM.
`O=C1Nc2ccccc2/C1=C/c1cn(-c2nc(N3CCOCC3)nc(N3CCOCC3)n2)c2ccccc12` has an IC50 of 1000 nM.
The IC50 of `COc1cc([C@H]2OC[C@H]3[C@@H]2CO[C@@H]3c2cc(OC)c(O)c(OC)c2)cc(OC)c1O` is reported as 2490 nM (absorbance).
With `CC1=NN(c2cccc(Cl)c2)C(=O)/C1=C\c1cn(-c2nc(N3CCOCC3)nc(N3CCOCC3)n2)c2ccccc12` the IC50 was 20 nM.
The IC50 of `Cc1cccc2nc(-c3ccc(S(C)(=O)=O)cc3)c(Nc3ccc(Cl)cc3)n12` is reported as 80 nM.
